A selection: hits, their analogues and other compounds. The true share with any hit is near 2.6%.
Platelet DG rel: inhibitors of platelet dense granule secretion, primary screen, cell-based, MLPCN, human platelets | actives 0.22% (n = 300,000) | human platelet-rich plasma, SFLLRN dense granule ATP release, luminescence | inhibition, %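 (compounds screened at 7.5 µM in platelet-rich plasma)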 | AID 1663, 2009;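 active = mean replicate score, as percent of positive control, at or above 50; inconclusive = mean below 50 but at least one replicate at or above 50; inactive = mean and every replicate below 50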
SENP1 FRET inh: human SENP1 catalytic domain inhibitors, primary screen, biochemical, FRET, uHTS; Sentrin-specific protease 1 (Homo sapiens), Q9P0U3; recombinant SENP1 catalytic domain, CyPet-SUMO1-YPet FRET cleavage; inhibition, % at 10 µM; actives 0.21% (n = 360,000); AID 624204, 2012;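 active = inhibition at least 30% at 10 µM, raw YFP signal under a set limit, fluorescence ratio 0.5 to 1.5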;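 note: 0% = enzyme with DMSO and 100% = no enzyme wells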
Target sequence (Q9P0U3 419-644 limits assumed): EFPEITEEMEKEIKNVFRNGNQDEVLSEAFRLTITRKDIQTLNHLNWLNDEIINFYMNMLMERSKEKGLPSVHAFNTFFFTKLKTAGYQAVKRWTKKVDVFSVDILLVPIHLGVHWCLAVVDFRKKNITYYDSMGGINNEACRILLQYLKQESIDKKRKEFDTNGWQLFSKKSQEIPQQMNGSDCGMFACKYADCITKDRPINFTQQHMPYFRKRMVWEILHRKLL
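Assay system – human recombinant His6-tagged SENP1 catalytic domain enzyme · Input – SENP1 enzyme, 20 pM final · Buffer or medium – Tris pH 8 buffer plus EDTA, NaCl, BME, BSA, NP40, catalase · Schedule – 50 min reaction at room temperature · Technique – FRET read of cyan and yellow fluorescence · Control set – no-enzyme wells low, DMSO-plus-enzyme wells high control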
SENP7 inh: SENP7 protease inhibitors, primary screen, biochemical, luminescence, uHTS; AID 434973, 2010; actives 1.5% (n = 330,000); inhibition, % at 5 µM; Sentrin-specific protease 7 (Homo sapiens), Q9BQF6; recombinant SENP7, Z-RLRGG-aminoluciferin luminescence, 40 min;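 active = inhibition above about 50% at the single test dose, limit read from the data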;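 note: plate controls were DMSO with enzyme for no effect and no enzyme buffer wells for full effect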
Target sequence (Q9BQF6 706-1050 limits assumed): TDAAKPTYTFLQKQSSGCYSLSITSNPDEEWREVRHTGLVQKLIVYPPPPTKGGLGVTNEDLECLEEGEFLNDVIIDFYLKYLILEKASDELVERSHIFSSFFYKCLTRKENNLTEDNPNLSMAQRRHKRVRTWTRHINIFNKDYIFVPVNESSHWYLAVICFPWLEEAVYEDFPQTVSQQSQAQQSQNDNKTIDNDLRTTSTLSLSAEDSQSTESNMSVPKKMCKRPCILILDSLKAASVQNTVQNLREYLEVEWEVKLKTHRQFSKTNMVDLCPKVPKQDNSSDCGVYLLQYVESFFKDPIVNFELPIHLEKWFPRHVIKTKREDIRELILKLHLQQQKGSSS
SENP8 block-1: human SENP8 protease inhibitors, primary screen, biochemical, fluorescence, Nedd8 protein substrate, uHTS | recombinant SENP8 | inhibition, % at 20 µM | actives 0.64% (n = 360,000) | AID 602440, 2012; in the data active = inhibition mostly above about 40%, no sharp cut-off; inactive = mostly below about 27%
Target sequence (Q96LD8 whole entry, looked up): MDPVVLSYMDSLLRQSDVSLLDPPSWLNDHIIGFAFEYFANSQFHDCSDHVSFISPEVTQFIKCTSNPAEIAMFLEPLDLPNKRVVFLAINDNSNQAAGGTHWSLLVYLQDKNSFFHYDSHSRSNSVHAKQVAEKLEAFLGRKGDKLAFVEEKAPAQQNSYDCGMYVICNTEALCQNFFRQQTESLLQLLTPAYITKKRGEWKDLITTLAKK
SENP6 block: SENP6 protease inhibitors, primary screen, biochemical, luminescence, uHTS. Recombinant SENP6 catalytic domain, aminoluciferin luminescence. inhibition, % at 10 µM. actives 1.8% (n = 330,000). AID 2599, 2010;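 active = inhibition above about 50% at the single tested dose, limit read from the data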;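 note: plate controls were DMSO wells with enzyme for no effect and DMSO wells lacking enzyme for full effect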
SENP8 block-2: SENP8 protease inhibitors, primary screen, biochemical, luminescence | Sentrin-specific protease 8 (Homo sapiens), Q96LD8 | purified SENP8, Z-RLRGG-aminoluciferin cleavage | inhibition, % at 10 µM | actives 1.2% (n = 330,000); in the data active = inhibition above about 50%
SENP8 confirm: SENP8 protease inhibitors, retest, confirmation, biochemical, luminescence, single concentration | shares compounds with SENP7 inh | Recombinant SENP8, Z-RLRGG-aminoluciferin luminescence, 60 min | inhibition, % at 12.5 µM | actives 40% (n = 6,200) | AID 488912, 2010;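 active = mean inhibition across replicates above about 50%, limit read from the data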
SENP6 conf: SENP6 protease inhibitors, confirmation, biochemical, luminescence, single concentration | shares compounds with SENP7 inh | recombinant SENP6, Z-RLRGG-aminoluciferin luminescence | inhibition, % at 12.5 µM | actives 58% (n = 6,200) | AID 488915, 2010
SENP7 confirm: SENP7 protease inhibitors, retest, confirmation, biochemical, luminescence, single concentration | shares compounds with SENP7 inh | recombinant SENP7, Z-RLRGG-aminoluciferin luminescence, 40 min | inhibition, % at 12.5 µM | actives 69% (n = 6,200) | AID 488917, 2010
Casp3 SENP sel: caspase-3 protease inhibitors, confirmation, selectivity assay for SENP inhibitor project, biochemical, single concentration. shares compounds with SENP7 inh. purified caspase-3, Z-DEVD-aminoluciferin luminescence, 60 min. inhibition, % at 12.5 µM. actives 60% (n = 6,200). AID 488918, 2010;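 active = mean inhibition above about 50%, limit read from the data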;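 note: plate controls were enzyme with DMSO for no effect and wells without caspase-3 for full effect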
Luc interf: interferes with luciferase luminescence in SENP counter-screen | Pre-incubated SENP8/Z-RLRGG-aminoluciferin, luciferase luminescence interference | inhibition, % at 12.5 µM | actives 39% (n = 6,200) | shares compounds with SENP7 inh | AID 488919;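 active = mean inhibition above about 50% when retested at one dose, limit read from the data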;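 note: plate controls were DMSO wells with completed reaction for no effect and substrate without enzyme for full effect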
* hit, by the source's call; i = inactive; ? = inconclusive; nt = no result given.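 Rule for the calls, unless noted: active = mean inhibition above about 50% in the one-dose retest (limit read from the data); inactive = the rest.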

SMILES | Platelet DG rel | SENP1 FRET inh | SENP7 inh | SENP8 block-1 | SENP6 block | SENP8 block-2 | SENP8 confirm | SENP6 conf | SENP7 confirm | Casp3 SENP sel | Luc interf
COc1cccc(CSc2nc3ccccc3[nH]2)c1 | 5.2 | 2.4 | 80.6* | 4.6 | 63.7* | 77.3* | 0.1 | 79.4* | 95.3* | 80.3* | 82.5*
Nc1nonc1C(=O)OCC(=O)c1ccc(Cl)cc1 | -3.4 | 0.8 | -1.1 | -0.1 | -7.0 | -1.8 | nt | nt | nt | nt | nt
O=c1cc(-c2ccc(O)cc2)oc2ccccc12 | 12.6 | -61.8 | 1.4 | 3.6 | -0.4 | 0.2 | nt | nt | nt | nt | nt
O=C(Nc1ccccc1Cl)Nc1ccccc1Cl | 3.4 | 0.4 | 4.4 | 8.0 | -7.7 | -7.6 | nt | nt | nt | nt | nt
COc1ccccc1-[n+]1c(C)cc(/C=C2\Sc3ccccc3N2C)cc1C | -3.0 | -34.6 | 1.6 | 39.3 | -3.5 | -0.2 | nt | nt | nt | nt | nt
COc1cccc(CN2CCN(Cc3ccc4c(NC(C)=O)cccc4n3)CC2CCO)c1 (centres undefined) | 0.9 | -6.8 | -0.1 | -31.8 | -0.4 | 5.9 | nt | nt | nt | nt | nt
Cc1ccccc1CN1CCc2cc([N+](=O)[O-])ccc21 | -20.3 | -20.6 | -0.5 | 26.0 | -9.2 | 2.1 | nt | nt | nt | nt | nt
CC(C)C(=O)Nc1cccc(S(=O)(=O)NC2=NCCC2)c1 | nt | 3.9 | nt | 14.8 | nt | nt | nt | nt | nt | nt | nt
Cc1ccccc1-c1nnc(-c2ccccc2C)o1 | 1.2 | -0.1 | 84.6* | 1.2 | 77.5* | 58.4* | 13.1 | 29.3 | 63.2* | 41.1 | 11.0
COc1ccc(OC)c(Nc2cc3ccccc3c(=O)[nH]2)c1 | -1.2 | -41.0 | 96.7* | i | 94.5* | 88.1* | 31.0 | 73.8* | 41.1 | 10.8 | -7.8
O=C(COC(=O)c1ccc([N+](=O)[O-])s1)Nc1ccc(Cl)cn1 | 1.4 | -8.0 | 18.8 | 8.2 | 64.5* | 13.6 | 18.3 | 46.7 | 0.0 | -0.2 | -1.0
COc1ccccc1CNC(=O)c1cccc(NC(=O)c2ccccc2)c1 | 5.9 | 0.9 | 4.5 | 16.8 | 93.5* | -2.2 | -6.0 | -10.7 | 2.7 | 1.1 | 1.6
O=C1Nc2ccccc2C1=Nc1cccc([N+](=O)[O-])c1 | -10.0 | -2.1 | 2.1 | 13.2 | -6.6 | -4.4 | nt | nt | nt | nt | nt
Cc1ccc(Cc2nc(-c3cccnc3)no2)cc1 | 2.2 | 0.6 | -1.5 | 4.2 | -17.6 | -3.9 | nt | nt | nt | nt | nt
CCCC(=O)Nc1ccc(-c2nc3cc(C)ccc3o2)cc1 | 7.0 | -2.9 | 71.1* | -499.9 | 71.4* | 47.5 | 41.7 | 50.2* | 74.2* | 28.4 | 18.5
O=C(Nc1nnc(C(F)(F)F)s1)c1ccc(Br)s1 | 3.4 | 1.3 | 62.3* | -27.9 | 52.7* | 73.0* | 1.9 | 52.8* | 77.0* | 42.8 | 49.7
COc1ccc(N/C=C2\CCc3ccccc3C2=O)cc1 | 47.1 | -35.7 | 32.3 | -227.5 | 97.3* | 95.6* | 35.8 | 100.6* | 103.9* | 98.6* | 70.4*
Brc1ccc(-c2ncc3ccccn23)cc1 | -1.6 | -1.9 | 5.8 | -2.9 | 10.6 | 0.7 | nt | nt | nt | nt | nt
COc1ccc(-c2cc(CCC(=O)N3CCN(c4cc(C)ccc4C)CC3)[nH]n2)cc1 | nt | 1.2 | 5.7 | 14.6 | nt | nt | nt | nt | nt | nt | nt
Cc1ncc(CO)c(/C=N/NC(=S)Nc2ccc(F)cc2)c1O | -0.4 | -28.3 | 4.2 | -324.1 | -2.1 | -0.8 | nt | nt | nt | nt | nt
CC(C(=O)Nc1ccccn1)N1C(=O)c2ccccc2S1(=O)=O (centres undefined) | 0.8 | 4.0 | -3.6 | 20.6 | -3.0 | 2.3 | nt | nt | nt | nt | nt
Cc1cc(Cl)ccc1NC(=S)Nc1cccnc1 | 0.5 | 0.6 | 2.8 | 27.4 | -14.0 | 2.4 | nt | nt | nt | nt | nt
COc1c(/C=C2\SC(=Nc3ccccc3Cl)NC2=O)cccc1[N+](=O)[O-] | ? | 1.2 | 9.4 | 14.2 | -36.1 | -43.9 | nt | nt | nt | nt | nt
Cc1cccc(C)c1NC(=O)C1C(c2ccc3c(c2)OCO3)=Nc2ccccc2N1C(=O)c1ccccn1 (centres undefined) | nt | 5.2 | nt | -16.5 | nt | nt | nt | nt | nt | nt | nt
O=C(COC(=O)CC1CC2CCC1C2)Nc1ccccc1[N+](=O)[O-] (centres undefined) | nt | -0.1 | 1.9 | 12.4 | -10.6 | -9.9 | nt | nt | nt | nt | nt
SMILES | Platelet DG rel | SENP1 FRET inh | SENP7 inh | SENP8 block-1 | SENP6 block | SENP8 block-2 | SENP8 confirm | SENP6 conf | SENP7 confirm | Casp3 SENP sel | Luc interf
CC1CC2(C)Oc3ccccc3CC2C(C)C1CNCCCN(C)C (centres undefined) | 1.2 | 1.7 | -12.4 | 19.3 | -4.7 | -12.0 | nt | nt | nt | nt | nt
COc1ccc(Nc2nnc(-c3ccncc3)s2)cc1Cl | 8.2 | -4.3 | 95.6* | -275.9 | 73.0* | 65.9* | 29.8 | 23.5 | 43.6 | 54.2* | 6.3
c1cncc(-c2nc(-c3ccc4c(c3)OCCO4)cs2)c1 | 3.9 | 1.1 | 82.9* | -97.1 | 79.5* | 79.6* | 2.6 | 81.2* | 97.0* | 72.1* | 79.7*
O=C1NC(=Nc2ccccc2Cl)S/C1=C\c1cccc([N+](=O)[O-])c1O | 2.9 | 58.4* | 8.7 | 47.9* | 92.7* | 86.0* | 89.8* | 92.0* | 79.0* | 52.0* | 81.2*
CN(CCCC(=O)O)c1ccc(N=Nc2ccc([N+](=O)[O-])cc2)cc1 | 10.2 | 6.9 | 53.5* | 28.6 | 90.3* | 80.8* | 84.5* | 83.8* | 29.9 | 75.6* | 45.7
CC(C)(C)c1ccc(C(=O)Nc2cccc(-n3cnnn3)c2)cc1 | -24.0 | 2.2 | -14.4 | 10.6 | -8.8 | -5.1 | nt | nt | nt | nt | nt
CC(=O)Nc1ccccc1C(=O)C(=O)Nc1ccc(C)c(C)c1 | -0.4 | -0.6 | 1.9 | 11.8 | 1.6 | -5.7 | nt | nt | nt | nt | nt
O=C(NCc1ccccc1)c1cc(C2COCCN2C(=O)C/C=C/c2ccccc2)on1 (centres undefined) | nt | 1.4 | nt | 9.7 | nt | nt | nt | nt | nt | nt | nt
O=[N+]([O-])c1ccc(-c2ccc(C=Nc3cccc4ccccc34)o2)cc1 | -4.0 | 0.5 | 52.2* | -285.2 | 83.2* | 44.8 | -4.9 | 2.2 | 4.2 | 8.1 | -1.7

Bioassay records (PubChem)
